Results published in ChEMBL document CHEMBL4828720, “Macrocyclic Immunoproteasome Inhibitors as a Potential Therapy for Alzheimer's Disease” (J Med Chem, 2021).

What was measured:
[1] = target: T1, Proteasome subunit beta type-9 (Homo sapiens, UniProt P28065); test: Inhibition of human 20S proteasome LMP2 using Ac-PAL-AMC as fluorogenic substrate measured every minute for 1 hr by fluorescence assay
T1 sequence (P28065 whole entry): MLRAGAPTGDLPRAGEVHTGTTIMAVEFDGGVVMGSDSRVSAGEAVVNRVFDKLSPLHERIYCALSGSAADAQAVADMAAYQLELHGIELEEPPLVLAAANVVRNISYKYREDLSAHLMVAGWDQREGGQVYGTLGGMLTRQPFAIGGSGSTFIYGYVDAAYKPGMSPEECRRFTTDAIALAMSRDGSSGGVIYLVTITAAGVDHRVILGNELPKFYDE
Outline: (§1)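 Preincubated 1 h with inhibitor at 3-10,000 nM (8 concentrations). Substrates at 100 μM: Ac-PAL-AMC (LMP2), Ac-nLPnLD-AMC (Y), Ac-ANW-AMC (LMP7). Ac-WLA-AMC (X) at 20 μM. AMC fluorescence (360/460 nm) read each minute for 1 h; 3 replicates.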

[2] = target: T2, Proteasome subunit beta type-8 (Homo sapiens, UniProt P28062); test: Inhibition of human 20S proteasome LMP7 using Ac-ANW-AMC as fluorogenic substrate measured every minute for 1 hr by fluorescence assay
T2 sequence (P28062 whole entry): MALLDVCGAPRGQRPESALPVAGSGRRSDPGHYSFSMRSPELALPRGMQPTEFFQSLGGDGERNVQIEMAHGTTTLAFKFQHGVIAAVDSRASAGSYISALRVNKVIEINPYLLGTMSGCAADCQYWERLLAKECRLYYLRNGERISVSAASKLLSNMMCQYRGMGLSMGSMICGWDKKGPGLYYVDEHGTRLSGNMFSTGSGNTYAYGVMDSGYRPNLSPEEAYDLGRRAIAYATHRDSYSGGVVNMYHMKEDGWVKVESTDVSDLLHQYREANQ
Outline: as §1, with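 “Purified human 20S constitutive or immunoproteasome, 50 ng in 20 mM Tris-HCl, 0.5 mM EDTA, 0.035% SDS, pH 8.0. Preincubated” for “Preincubated”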

[3] = Inhibition of human 20S proteasome X using Ac-WLA-AMC as fluorogenic substrate measured every minute for 1 hr by fluorescence assay
Outline: as §1, with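 “Purified human 20S constitutive or immunoproteasome, 50 ng in 20 mM Tris-HCl, 0.5 mM EDTA, 0.035% SDS, pH 8.0. Preincubated” for “Preincubated”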

[4] = target: T1, Proteasome subunit beta type-9; test: Inhibition of human 20S proteasome LMP2 activity in human RPMI-8226 cells using Ac-PAL-AMC as fluorogenic substrate incubated for 72 hrs by fluorescence assay; format: cell-based
Homo sapiens = organism: Homo sapiens; test: Selectivity index, ratio of IC50 for inhibition of human 20S proteasome LMP2 activity in human RPMI-8226 cells overexpressing ABCB1 to IC50 for inhibition of human 20S proteasome LMP2 activity in human RPMI-8226 cells; format: cell-based
Outline: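 Carfilzomib-resistant RPMI 8226/ABCB1 line, kept drug-free for two weeks, alongside parental RPMI 8226. Cells exposed to varying inhibitor concentrations for 72 h, n=3 per concentration. Lysates (5 μg protein, pH 8.0 Tris/EDTA/0.035% SDS buffer) read with 100 μM Ac-PAL-AMC at ex 360/em 460 nm every minute for 1 h. IC50 from curve fitting, mean ± SD.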

[5] = target: T1, Proteasome subunit beta type-9; test: Inhibition of human 20S proteasome LMP2 activity in human RPMI-8226 cells overexpressing ABCB1 using Ac-PAL-AMC as fluorogenic substrate incubated for 72 hrs by fluorescence assay; format: cell-based
[6] = Inhibition of human 20S proteasome Y using Ac-nLPnLD-AMC as fluorogenic substrate measured every minute for 1 hr by fluorescence assay; outline: as §1

SMILES | IC50 [1] | IC50 [2] | IC50 [3] | IC50 [4] | IC50 [5] | IC50 [6] | Ratio IC50 (Homo sapiens)
CC(C)C[C@H](NC(=O)[C@@H]1COCCCCCCC(=O)NCC(=O)N2CCC[C@H]2C(=O)N1)C(=O)[C@@]1(C)CO1 | 65.6 nM | > 10000 nM | > 10000 nM | > 10000 nM | > 10000 nM |  | 
CC(C)C[C@H](NC(=O)[C@@H]1COCCCCCC(=O)N2CCC[C@@]2(C)C(=O)N1)C(=O)[C@@]1(C)CO1 | 4580 nM | > 10000 nM | > 10000 nM |  |  |  | 
CC(C)C[C@H](NC(=O)[C@@H]1COCCCCCC(=O)N2CCCC[C@H]2C(=O)N1)C(=O)[C@@]1(C)CO1 | 1240 nM | > 10000 nM | > 10000 nM |  |  |  | 
CC(C)C[C@H](NC(=O)[C@@H]1COCCCCCC(=O)NCC(=O)N2CCC[C@H]2C(=O)N1)C(=O)[C@@]1(C)CO1 | 69.4 nM | > 10000 nM | > 10000 nM | > 10000 nM | > 10000 nM |  | 
CC(=O)NCC(=O)N1CCC[C@H]1C(=O)N[C@@H](Cc1ccccc1)C(=O)N[C@@H](CC(C)C)C(=O)[C@@]1(C)CO1 |  |  | > 10000 nM |  |  |  | 
CC(C)C[C@H](NC(=O)[C@@H]1COCCCCCCCC(=O)N2CCC[C@H]2C(=O)N1)C(=O)[C@@]1(C)CO1 | 158 nM | > 10000 nM | > 10000 nM |  |  |  | 
CC(C)C[C@H](NC(=O)[C@@H]1Cc2ccc(cc2)OCCCCCCC(=O)N2CCC[C@H]2C(=O)N1)C(=O)[C@@]1(C)CO1 | 423 nM | > 10000 nM | > 10000 nM |  |  |  | 

Now from value to molecule, other results behind:

IC50 [1] | IC50 [2] | IC50 [3] | IC50 [4] | IC50 [5] | IC50 [6] | SMILES | Ratio IC50 (Homo sapiens)
523 nM | 5770 nM | > 10000 nM |  |  |  | C[C@]1(C(=O)[C@H](CC2CCCCC2)NC(=O)[C@@H]2COCCCCCC(=O)N3CCC[C@H]3C(=O)N2)CO1 | 
413 nM | > 10000 nM | 1080 nM | 35.8 nM | 147 nM | 1500 nM | CC(C)C[C@H](NC(=O)[C@@H]1COCCCCCC(=O)N2CCC[C@H]2C(=O)N1)C(=O)[C@@]1(C)CO1 | 4.1
 |  | > 10000 nM |  |  |  | CC(C)C[C@H](NC(=O)[C@H](Cc1ccccc1)NC(=O)[C@@H]1CCCN1C(=O)CNC(=O)c1cnccn1)C(=O)[C@@]1(C)CO1 | 
251 nM | > 10000 nM | > 10000 nM |  |  |  | C[C@]1(C(=O)[C@H](Cc2ccccc2)NC(=O)[C@@H]2COCCCCCC(=O)N3CCC[C@H]3C(=O)N2)CO1 | 
414 nM | 342 nM | 5000 nM |  |  | 414 nM | CC(C)C[C@H](NC(=O)[C@@H]1Cc2ccc(cc2)OCCCCCCCCC(=O)N2CCC[C@H]2C(=O)N1)C(=O)[C@@]1(C)CO1 | 
261 nM | > 10000 nM | > 10000 nM |  |  |  | CC(C)C[C@H](NC(=O)[C@@H]1COCCCCCC(=O)N2CC[C@H]2C(=O)N1)C(=O)[C@@]1(C)CO1 | 
2130 nM | > 10000 nM | > 10000 nM |  |  | > 10000 nM | CC(C)C[C@H](NC(=O)[C@@H]1COCCCCCC(=O)N2C[C@H](F)C[C@H]2C(=O)N1)C(=O)[C@@]1(C)CO1 | 
129 nM | 1520 nM | 4770 nM | 33.9 nM | 161 nM | 715 nM | CC(C)C[C@H](NC(=O)[C@@H]1Cc2ccc(cc2)OCCCCCCCC(=O)N2CCC[C@H]2C(=O)N1)C(=O)[C@@]1(C)CO1 | 4.7
563 nM | > 10000 nM | 4640 nM |  |  |  | CC(C)C[C@H](NC(=O)[C@@H]1COCCCCCCC(=O)N2CCC[C@H]2C(=O)N1)C(=O)[C@@]1(C)CO1 | 
238 nM | > 10000 nM | > 10000 nM |  |  |  | CC(C)C[C@H](NC(=O)[C@@H]1COCCCCCC(=O)N2CC(F)(F)C[C@H]2C(=O)N1)C(=O)[C@@]1(C)CO1 | 
168 nM | 2690 nM | 5000 nM |  |  |  | C[C@]1(C(=O)[C@H](CC2CCCCC2)NC(=O)[C@@H]2Cc3ccc(cc3)OCCCCCCCC(=O)N3CCC[C@H]3C(=O)N2)CO1 | 
